# IDH1 R132H inh – IDH1 R132H (human) inhibition | O75874 | IDH1 R132H reductase, diaphorase/resazurin fluorescence, 60 min | inhibition, % at 10 µM | 0.18% of 70,000 active; in the data active means inhibition above about 34%; inconclusive means no clear call, values can overlap the other calls; inactive means below about 11%;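 further: 0% = DMSO and 100% = no enzyme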
# Target sequence (O75874 whole entry R132H): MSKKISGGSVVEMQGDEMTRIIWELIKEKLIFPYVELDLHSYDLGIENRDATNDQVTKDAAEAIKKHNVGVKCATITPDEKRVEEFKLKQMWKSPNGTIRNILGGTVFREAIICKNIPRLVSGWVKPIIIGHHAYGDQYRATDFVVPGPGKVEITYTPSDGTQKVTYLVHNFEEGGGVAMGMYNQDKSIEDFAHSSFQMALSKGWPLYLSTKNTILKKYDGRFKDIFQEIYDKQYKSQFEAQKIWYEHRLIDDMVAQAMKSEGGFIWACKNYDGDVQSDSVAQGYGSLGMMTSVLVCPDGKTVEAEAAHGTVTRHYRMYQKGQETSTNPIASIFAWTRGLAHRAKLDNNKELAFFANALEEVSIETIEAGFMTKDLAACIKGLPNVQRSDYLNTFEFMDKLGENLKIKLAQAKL
# KDM4C inh – blocks human GASC-1 (KDM4C) demethylase activity; GST-KDM4C 2-372, H3K9me3 peptide, LANCE TR-FRET; 0.15% of 96,000 active; inhibition, % at 12.5 µM; AID 720574; Q9H3R0;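 active means mean replicate inhibition above about 25%, with at least 55% of replicates also reaching it, limit read from the data, passing the limit was not always enough; inconclusive means only one of those two conditions met; inactive means neither condition met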
# Target sequence (Q9H3R0 2-372 limits assumed): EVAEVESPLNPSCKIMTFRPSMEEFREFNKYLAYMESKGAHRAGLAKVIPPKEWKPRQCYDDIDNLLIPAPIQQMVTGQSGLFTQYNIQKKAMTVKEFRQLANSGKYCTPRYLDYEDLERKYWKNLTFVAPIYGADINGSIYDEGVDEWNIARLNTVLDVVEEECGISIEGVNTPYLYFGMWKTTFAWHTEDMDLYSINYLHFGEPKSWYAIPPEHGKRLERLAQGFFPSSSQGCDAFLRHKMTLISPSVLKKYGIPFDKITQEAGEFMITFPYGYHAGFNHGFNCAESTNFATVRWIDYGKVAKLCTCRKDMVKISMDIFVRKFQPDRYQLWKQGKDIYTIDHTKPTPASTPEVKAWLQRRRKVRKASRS
#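 material = GST-tagged GASC-1 (JMJD2C) catalytic fragment, aa 2-372 | amount = enzyme final amount 10 nM | medium = HEPES buffer, pH 7.5, plus ascorbate | also added = H3K9me3 peptide substrate, Fe(II), 2-oxoglutarate | dosing = single dose | times = 30 min demethylation and 1 h detection at room temperature | detection = LANCE TR-FRET | read-out basis = Fall in 671/618 emission ratio as inhibition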
# T cruzi growth-1 – inhibitors of T. cruzi proliferation. T. cruzi beta-gal in NIH3T3, GalScreen luminescence, 90 h. inhibition, % at 8.34 µM. 5.9% of 77,000 active. AID 624255;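 active means mean inhibition above about 93%, with at least 55% of replicates each passing it, limit read from the data, passing the limit was not always enough; inconclusive means only one of those two conditions holds; inactive means neither condition holds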
# T cruzi growth-2 – blocks T. cruzi growth in NIH3T3 host cells | inhibition, % at 8.35 µM | AID 651739 | shares compounds with T cruzi growth-1 | T. cruzi beta-gal in NIH3T3, GalScreen luminescence, 90 h | 72% of 5,600 active;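 active means mean replicate inhibition above about 95% and at least 55% of replicates individually reaching it, limit read from the data; inconclusive means only one of the two criteria is met; inactive means neither criterion is met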
# T cruzi growth-3 – inhibitors of T. cruzi proliferation; inhibition, % at 2.09 µM; shares compounds with T cruzi growth-1; 21% of 5,600 active; T. cruzi beta-gal in NIH3T3, GalScreen luminescence, 90 h; AID 651740;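 active means mean inhibition above about 95%, with at least 55% of replicates also reaching it, limit read from the data; inconclusive means meets just one of the two conditions; inactive means meets neither condition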;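 further: plate controls were neutral control median for no effect and positive control median for full effect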
# NIH3T3 tox – cytotoxicity in mouse NIH/3T3 fibroblasts | shares compounds with T cruzi growth-1 | NIH/3T3 viability, CellTiter-Glo ATP luminescence, 90 h | cytotoxicity (signal decrease), % at 8.35 µM | 14% of 5,600 active | AID 651742;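 active means mean signal decrease across replicates above about 35% based on untreated-well scatter, with enough replicates individually passing, limit read from the data; inconclusive means no rule stated though some were filed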;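 further: 0% = median of neutral control wells and 100% = median of positive control wells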
# 3T3 cytotox 2 – NIH/3T3 (mouse) viability loss; AID 651744; NIH/3T3 viability, CellTiter-Glo ATP luminescence, 90 h; inhibition, % at 24.9 µM; 56% of 5,600 active; shares compounds with T cruzi growth-1;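 active means mean loss of cell viability signal at or above a set limit, and enough replicates individually reaching it; inconclusive means meets only the mean limit or only the replicate share; inactive means meets neither condition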;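 further: 0% = median of neutral control wells and 100% = median of positive control wells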
# Starred values were filed as active, the others as inactive; ? = inconclusive; nt = not tested or not shown; + = active, no number. The entries come from a sample that favours hits as a whole.
SMILES,IDH1 R132H inh,KDM4C inh,T cruzi growth-1,T cruzi growth-2,T cruzi growth-3,NIH3T3 tox,3T3 cytotox 2
N#C[C@@H]1[C@@H](c2ccc(C#CC3CCCC3)cc2)[C@@H](CO)N1S(=O)(=O)c1ccccc1,nt,0,99*,102*,?,46*,102*
CN1[C@@H]2c3ccc(C4=CCCCC4)c(=O)n3C[C@@H]2[C@@H](CO)[C@@H]1C(=O)NCc1ccccc1,nt,3,103*,96*,30,10,7
Cc1ccc(S(=O)(=O)Nc2ccc3c(c2)C(=O)N([C@H](C)CO)C[C@@H](C)[C@@H](CN(C)S(=O)(=O)c2ccc(F)cc2)OCCCC[C@@H](C)O3)cc1,nt,0,nt,nt,nt,nt,nt
C[C@H](CO)N1C[C@H](C)[C@H](CN(C)Cc2cccnc2)Oc2cc(-c3ccccc3F)ccc2S1(=O)=O,8,0,87,nt,nt,nt,nt
C/C=C/c1ccc2c(c1)O[C@@H](CN(C)C(=O)c1ccc3c(c1)OCO3)[C@H](C)CN([C@H](C)CO)S2(=O)=O,-1,0,11,nt,nt,nt,nt
CNC[C@H]1Oc2ccc(NS(=O)(=O)c3cccs3)cc2C(=O)N([C@@H](C)CO)C[C@H]1C,nt,11,6,nt,nt,nt,nt
CCNC(=O)[C@@H]1[C@@H](CO)[C@@H]2Cn3c(ccc(-c4ccccc4OC)c3=O)[C@@H]2N1S(C)(=O)=O,nt,1,111*,-99,8,-26,-52
O=C(C[C@H]1CC[C@@H]2[C@H](COC[C@@H](O)CN2S(=O)(=O)c2cccc(Cl)c2)O1)NC1CCCC1,nt,-1,-17,nt,nt,nt,nt
CS(=O)(=O)N1[C@@H](C#N)[C@H](c2ccc(C#CC3CCCC3)cc2)[C@@H]1CO,nt,-2,?,80,16,-11,-1
COc1ccc(S(=O)(=O)N(C)C[C@@H]2Oc3c(NC(=O)Nc4ccc(F)cc4)cccc3C(=O)N([C@@H](C)CO)C[C@@H]2C)cc1,nt,3,-43,nt,nt,nt,nt
COc1ccc(S(=O)(=O)Nc2ccc3c(c2)C(=O)N([C@@H](C)CO)C[C@@H](C)[C@H](CN(C)S(=O)(=O)c2ccc(F)cc2)OCCCC[C@H](C)O3)cc1,nt,nt,100*,103*,39,30,5
CN(C)C(=O)C[C@H]1C[C@@H]2c3cc(NC(=O)C4CCC4)ccc3O[C@@H]2[C@@H](CO)O1,2,3,9,nt,nt,nt,nt
CCNC(=O)[C@H]1[C@H](CO)[C@H]2Cn3c(ccc(C4=CCCCC4)c3=O)[C@H]2N1C(=O)CC1CC1,nt,5,11,nt,nt,nt,nt
CC(C)CC#Cc1ccc([C@H]2[C@@H](CO)N3C(=O)CN(C(=O)CN4CCOCC4)C[C@@H]23)cc1,nt,1,nt,nt,nt,nt,nt
COC(=O)[C@H]1[C@H](CO)[C@H]2Cn3c(ccc(-c4ccccc4OC)c3=O)[C@H]2N1CC1CCCC1,nt,5,+,44,-12,-7,28*
Cc1ccc(S(=O)(=O)N[C@H]2CC[C@@H](CC(=O)N3CCC(Cc4ccccc4)CC3)O[C@H]2CO)cc1,0,1,60,nt,nt,nt,nt
C[C@H]1CCCCO[C@H](CN(C)C(=O)Nc2ccccc2)[C@@H](C)CN([C@@H](C)CO)C(=O)c2cc(NS(=O)(=O)c3cccs3)ccc2O1,nt,-1,9,nt,nt,nt,nt
N#C[C@H]1[C@@H](c2ccc(C#CC3(O)CCCC3)cc2)[C@@H](CO)N1C(=O)C1CCC1,nt,-1,18,nt,nt,nt,nt
C[C@H](CO)N1C[C@H](C)[C@@H](CN(C)S(=O)(=O)c2ccc(-c3ccccc3)cc2)OCc2cnnn2CCCC1=O,1,2,39,nt,nt,nt,nt
C[C@@H](NC(=O)C[C@@H]1CC[C@H]2[C@@H](COC[C@H](O)CN2C(=O)Nc2cc(Cl)cc(Cl)c2)O1)c1ccccc1,nt,1,100*,104*,91,30,52*
OC[C@H]1[C@@H](c2ccccc2)C2(CN(Cc3ccccc3)C2)N1Cc1ccncc1,nt,4,nt,nt,nt,nt,nt
Cc1cc(C(=O)Nc2cccc3c2O[C@@H](CN(C)Cc2ccc(C(F)(F)F)cc2)[C@@H](C)CN([C@@H](C)CO)C3=O)n(C)n1,nt,0,96*,79,-7,18,?
C[C@@H]1CN([C@H](C)CO)C(=O)c2cccc(NC(=O)c3ccncc3)c2O[C@@H]1CN(C)Cc1ccccc1,0,2,35,nt,nt,nt,nt
COc1ccc(NC(=O)N(C)C[C@@H]2OCCCC[C@@H](C)Oc3ccc(NS(=O)(=O)c4ccc(OC)cc4)cc3C(=O)N([C@@H](C)CO)C[C@@H]2C)cc1,1,1,nt,nt,nt,nt,nt
N#C[C@H]1[C@@H](c2ccc(C#Cc3ccccc3F)cc2)[C@H](CO)N1C(=O)C1CC1,nt,-2,95,nt,nt,nt,nt
SMILES,IDH1 R132H inh,KDM4C inh,T cruzi growth-1,T cruzi growth-2,T cruzi growth-3,NIH3T3 tox,3T3 cytotox 2
COC(=O)c1cccc(NC(=O)CSc2nc(C)cc(-c3ccccc3)n2)c1,0,nt,nt,nt,nt,nt,nt
CN(C)CC#Cc1cccc(-c2nc(C(=O)NCc3ccc4c(c3)OCO4)cc3c2[C@@H](CCO)N(S(=O)C(C)(C)C)C3)c1 (stereo not given in full),nt,nt,112*,110*,108*,6,21
CCCC#Cc1ccc([C@@H]2[C@@H](CO)N3CCCCN(S(=O)(=O)c4ccccc4C)C[C@H]23)cc1,nt,1,119*,105*,?,14,106*
Cc1ccc(S(=O)(=O)N[C@@H]2CC[C@@H](CCNC(=O)Nc3ccc(Cl)cc3)O[C@H]2CO)cc1,0,-1,30,nt,nt,nt,nt
O=C(Nc1ccc(Cl)cc1)N1C[C@H]2[C@@H](c3ccccc31)[C@@H](CO)N2CC1CCCC1,nt,-1,108*,99*,78,2,50*
CC(C)CC#Cc1ccc2c(c1)O[C@H](CN(C)C(=O)Nc1ccccc1F)[C@H](C)CN([C@@H](C)CO)S2(=O)=O,0,7,51,nt,nt,nt,nt
C[C@H]1CCCCO[C@H](CN(C)C(=O)Nc2ccc(F)cc2)[C@@H](C)CN([C@@H](C)CO)C(=O)c2cc(NC(=O)c3ccccc3)ccc2O1,2,-2,99*,89,54,8,?
CCC(=O)Nc1ccc2c(c1)C(=O)N(C)C[C@H](OC)[C@@H](C)CN(C(=O)C1CCC1)[C@@H](C)CO2,0,1,-6,nt,nt,nt,nt
CCCNC(=O)C[C@H]1CC[C@H]2[C@@H](COc3ccc(NC(=O)Nc4ccccc4F)cc3C(=O)N2C)O1,nt,-1,28,nt,nt,nt,nt
CN(C)CC#Cc1ccc([C@@H]2[C@H](CO)N3CCCCN(S(=O)(=O)c4ccccc4F)C[C@@H]23)cc1,nt,3,103*,110*,8,13,76*
O=C(Nc1ccccc1)N1CCCCN2[C@H](CO)[C@@H](c3ccc(C#Cc4ccccc4)cc3)[C@@H]2C1,nt,-1,109*,89,103*,?,104*
CC=Cc1ccc2n(c1=O)C[C@@H]1[C@@H](CO)[C@H](C(=O)NCCCN(C)C)[C@H]2N1C(=O)c1ccccc1 (mixture of isomers),nt,3,nt,nt,nt,nt,nt
CC(C)CC#Cc1ccc2c(c1)O[C@@H](CN(C)Cc1ccccc1F)[C@H](C)CN([C@@H](C)CO)S2(=O)=O,-2,1,56,nt,nt,nt,nt
COc1ccccc1C#Cc1ccc2c(c1)O[C@@H](CN(C)C)[C@@H](C)CN([C@H](C)CO)S2(=O)=O,-1,-1,nt,nt,nt,nt,nt
C[C@@H]1CN([C@H](C)CO)C(=O)c2cc(NC(=O)Nc3ccccc3)ccc2O[C@@H](C)CCCCO[C@H]1CN(C)C,nt,-2,18,nt,nt,nt,nt
CCCC(=O)Nc1ccc2c(c1)C(=O)N(C)C[C@H](OC)[C@@H](C)CN(C(=O)CC)[C@H](C)CO2,0,1,-30,nt,nt,nt,nt

# Bioassay records: PubChem BioAssay, Broad Institute
